Assay results from the M2OR odorant receptor database.

tested on: T1, OR5H1; conditions: stereoisomer not certain
T1 sequence (whole entry): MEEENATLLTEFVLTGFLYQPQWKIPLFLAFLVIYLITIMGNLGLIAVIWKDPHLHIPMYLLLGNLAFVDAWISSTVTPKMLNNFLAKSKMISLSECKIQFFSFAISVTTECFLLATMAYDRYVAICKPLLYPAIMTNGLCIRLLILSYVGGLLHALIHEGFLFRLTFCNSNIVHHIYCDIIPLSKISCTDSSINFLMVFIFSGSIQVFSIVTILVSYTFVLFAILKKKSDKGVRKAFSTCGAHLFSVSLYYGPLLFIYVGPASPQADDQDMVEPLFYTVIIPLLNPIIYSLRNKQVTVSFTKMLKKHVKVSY
In short: (§1)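 Each entry records the cell line, G-protein, co-transfected protein and tags used. Methods varied with the source, often transient luciferase assays in mammalian cell lines. A receptor–molecule pair is called responsive (active) if the original authors judged its signal statistically different from baseline and non-responsive (inactive) otherwise.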

Odorant receptor agonist call, inactive:
CC1=C(O)C(=O)C(C)O1 (configuration not stated)
CC1=C(O)C(=O)OC1C (configuration not stated)
CCC1OC(=O)C(O)=C1C (configuration not stated)
CCCC(S)CCOC(C)=O (configuration not stated)
Cc1cnc(C)c(C)n1
CC1=NC(C)C(C)S1 (configuration not stated)
CCC1OC(C)=C(O)C1=O (configuration not stated)

tested on: T2, OR5H2; conditions: stereoisomer not certain
T2 sequence (whole entry): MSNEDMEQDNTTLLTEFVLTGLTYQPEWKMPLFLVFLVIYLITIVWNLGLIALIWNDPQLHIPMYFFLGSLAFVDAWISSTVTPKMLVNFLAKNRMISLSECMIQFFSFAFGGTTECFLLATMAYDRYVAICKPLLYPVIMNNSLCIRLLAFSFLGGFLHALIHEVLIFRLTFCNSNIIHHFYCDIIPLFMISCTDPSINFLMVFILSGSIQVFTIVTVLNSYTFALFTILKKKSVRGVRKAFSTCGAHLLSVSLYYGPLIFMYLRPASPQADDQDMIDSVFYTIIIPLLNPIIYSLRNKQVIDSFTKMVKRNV
In short: as §1

Odorant receptor agonist call, inactive:
CC(=O)c1c(C)c([N+](=O)[O-])c(C(C)(C)C)c([N+](=O)[O-])c1C
CCC(S)C(C)CO (configuration not stated)
CC1=C(O)C(=O)C(C)O1 (configuration not stated)
CC1CCCCCCCCCCCCC(=O)C1 (configuration not stated)
CC1=C(O)C(=O)OC1C (configuration not stated)
CCCCCC(=O)C(C)C(C)=O (configuration not stated)
CCC1OC(=O)C(O)=C1C (configuration not stated)
CCCC(S)CCOC(C)=O (configuration not stated)
CCCCCCC=CCCC=O
CCCCC(S)C(C)CO (configuration not stated)
Cc1cnc(C)c(C)n1
CCCCCC(S)C(C)CO (configuration not stated)
CC1=NC(C)C(C)S1 (configuration not stated)
CC(CO)CS (configuration not stated)
CCC1OC(C)=C(O)C1=O (configuration not stated)
